Granule exo inh = lytic granule exocytosis inhibition; TALL-104 LAMP-1 surface exposure, flow cytometry; cells stimulated with thapsigargin and PMA; inhibition, % at 10 µM; 360,000 tested, 0.66% active; AID 651702;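 active means inhibition above about 55%, limit read from the data; inconclusive means no clear call, values can overlap the other calls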
Arr AP2 block = inhibitors of human beta-arrestin and AP2 interaction; FITC-arrestin peptide / GST-AP2 beads, flow cytometry; AP2 beta2 appendage carries R879A mutation; inhibition, % at 10 µM; 340,000 tested, 0.31% active; AID 504490;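 active means inhibition above a set limit, near 3 SD of compounds lacking own fluorescence, cut at about 54% in these data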
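Test system: GST-tagged AP2 beta2-adaptin appendage (R879A) on 4 µm glutathione beads; also added: fluorescein-tagged arrestin peptide at 50 nM final; timing: 12 min plus 1 h, RT; signal: flow cytometry, FL1 (488/535 nm); read-out: percent drop in bead-associated FITC signal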
ATG4B inhibitor = blocks human ATG4B protease cleavage of LC3 substrate | Q9Y4P1 | inhibition, % at 8.33 µM | 340,000 tested, 0.51% active | ATG4B cleavage of LC3-PLA2, NBD-HPC fluorescence, 1 h; in the data active means inhibition above about 40%
Target sequence (Q9Y4P1 whole entry, looked up): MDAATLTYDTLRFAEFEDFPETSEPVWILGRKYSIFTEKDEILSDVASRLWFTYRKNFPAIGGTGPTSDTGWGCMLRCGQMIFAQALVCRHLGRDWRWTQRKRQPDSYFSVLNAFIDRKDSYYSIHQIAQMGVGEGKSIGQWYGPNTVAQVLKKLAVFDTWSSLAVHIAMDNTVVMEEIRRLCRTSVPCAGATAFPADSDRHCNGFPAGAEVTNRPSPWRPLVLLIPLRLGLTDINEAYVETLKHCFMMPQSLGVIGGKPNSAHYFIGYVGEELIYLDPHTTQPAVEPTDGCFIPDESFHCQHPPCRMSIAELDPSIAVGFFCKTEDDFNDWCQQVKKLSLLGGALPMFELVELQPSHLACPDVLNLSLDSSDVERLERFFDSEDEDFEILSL
Myeloid diff MLP = compounds promoting myeloid differentiation | 360,000 tested, 1% active | calls only at 10 µM | ER-HoxA9 myeloid progenitors, lysozyme-GFP differentiation, flow cytometry;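 active means normalized GFP-positive differentiation at or above the plate's own cutoff, the solvent-only control mean plus 3 SD; inconclusive means no clear call, values can overlap the other calls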;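 further: cells exposed to compound for four days before flow analysis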
ABCB6 inh 2 = inhibitors of human ABC transporter ABCB6. Q9NP58. K562-ABCB6 porphyrin accumulation, flow cytometry, 1 h; active compounds read low. AID 602162. fluorescence ratio to DMSO, % at 10 µM. 360,000 tested, 0.19% active;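 active means fluorescence ratio to DMSO below 75%, the collection mean minus 3 SD; inconclusive means too few cells collected in the well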;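 further: signal is porphyrin accumulated inside mitochondria; lower ratio means ABCB6 inhibition with less porphyrin fluorescence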
NRP1-CendR mod = NRP-1/CendR interaction modulation; inhibition, % at 25 µM; O14786; 360,000 tested, 0.85% active; FAM-RPARPAR peptide binding to NRP-1, fluorescence polarization;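 active means inhibition or corrected inhibition above about 18%, plus a signal ratio from 0.5 to 1.5, limit read from the data, passing the limit was not always enough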
Numbers stand for hits. Hits are enriched below; roughly 3.3% of the tested compounds scored in any of these assays.

Results for O=C(CSc1nnnn1-c1ccccc1)NCc1cccs1 ?
Granule exo inh: inactive; Arr AP2 block: inactive; ATG4B inhibitor: inactive; Myeloid diff MLP: active; ABCB6 inh 2: inactive; NRP1-CendR mod: inactive

What do the screens show for `Cc1cc(C)c2cc(C#N)c(NCCNC(=O)c3ccncc3)nc2c1`?
Granule exo inh: inactive; Myeloid diff MLP: inactive; NRP1-CendR mod: inactive

Results for CC[n+]1c(/C=C/Nc2ccccc2)sc2ccccc21 ?
Granule exo inh: inactive; Arr AP2 block: inactive; ATG4B inhibitor: inactive; Myeloid diff MLP: inactive; ABCB6 inh 2: inactive; NRP1-CendR mod: inactive

Results for Cc1ccc(NC(=O)C2COc3ccccc3O2)c(C)c1 (stereo unspecified) ?
Granule exo inh: inactive; Arr AP2 block: inactive; ATG4B inhibitor: inactive; Myeloid diff MLP: inactive; ABCB6 inh 2: inactive; NRP1-CendR mod: inactive

What do the screens show for `Cc1nn(C)c(Oc2cccc(Cl)c2)c1C(=O)Nc1ccc(F)cc1`?
Granule exo inh: inactive; Arr AP2 block: inactive; ATG4B inhibitor: inactive; Myeloid diff MLP: inactive; ABCB6 inh 2: inactive; NRP1-CendR mod: inactive

What do the screens show for `O=S(=O)(c1ccc(Cl)s1)N1CCc2ccccc2C1`?
Granule exo inh: inactive; Arr AP2 block: inactive; ATG4B inhibitor: inactive; Myeloid diff MLP: inactive; ABCB6 inh 2: inactive; NRP1-CendR mod: inactive

How did CCN(CC)c1ccc(C=C(c2nnnn2-c2ccccc2)c2nnnn2-c2ccccc2)cc1 do in these assays?
Granule exo inh: inactive; Arr AP2 block: inactive; ATG4B inhibitor: inactive; Myeloid diff MLP: inactive; ABCB6 inh 2: inactive; NRP1-CendR mod: inactive

What do the screens show for `CC(=O)C(C(c1ccccc1)N1CCCc2ccccc21)N1CCOCC1` (stereo unspecified)?
Granule exo inh: inactive; Arr AP2 block: inactive; ATG4B inhibitor: inactive; Myeloid diff MLP: inactive; ABCB6 inh 2: inactive; NRP1-CendR mod: 24

Results for CCOc1ccccc1C1CC(=O)NC2=C1C(=O)CC(C)(C)C2 (stereo unspecified) ?
Granule exo inh: inactive; Arr AP2 block: inactive; ATG4B inhibitor: inactive; Myeloid diff MLP: inactive; ABCB6 inh 2: inactive; NRP1-CendR mod: 26

How did N#Cc1c2ccc(O)cc2n2ccccc12 do in these assays?
Granule exo inh: inactive; Arr AP2 block: inactive; ATG4B inhibitor: inactive; Myeloid diff MLP: inactive; ABCB6 inh 2: inactive; NRP1-CendR mod: 31

What do the screens show for `CCN(C(=O)C1CCN(S(=O)(=O)c2ccc3c(c2)oc(=O)n3C)CC1)c1cccc(C)c1`?
Granule exo inh: inactive; Arr AP2 block: inactive; ATG4B inhibitor: inactive; Myeloid diff MLP: active; ABCB6 inh 2: inactive; NRP1-CendR mod: inactive

How did O=C(COC(=O)CNC(=O)c1cccc([N+](=O)[O-])c1)NCc1ccco1 do in these assays?
Granule exo inh: inactive; Arr AP2 block: inactive; ATG4B inhibitor: inactive; Myeloid diff MLP: active; ABCB6 inh 2: inactive; NRP1-CendR mod: inactive

Results for Cc1ccc(S(=O)(=O)NN=CC2(c3ccccc3)CC2)cc1 ?
Granule exo inh: inactive; Myeloid diff MLP: inactive; ABCB6 inh 2: inactive; NRP1-CendR mod: inactive

Results for O=C1NC(=S)N/C1=C\c1ccccc1OCc1ccc(C(=O)O)cc1 ?
Granule exo inh: inactive; Arr AP2 block: inactive; ATG4B inhibitor: inactive; Myeloid diff MLP: inactive; ABCB6 inh 2: inactive; NRP1-CendR mod: inactive

Results for COC(=O)C1=NN(c2ccc(C)cc2)C2(S1)SC(C(C)=O)=C(C)N2c1ccccc1 (stereo unspecified) ?
Granule exo inh: inactive; Arr AP2 block: inactive; ATG4B inhibitor: inactive; Myeloid diff MLP: inactive; ABCB6 inh 2: inactive; NRP1-CendR mod: inactive

What do the screens show for `NC(=O)c1ccc(-n2nnnc2SCC(=O)Nc2ccccc2F)cc1`?
Granule exo inh: inactive; Arr AP2 block: inactive; ATG4B inhibitor: inactive; Myeloid diff MLP: inactive; ABCB6 inh 2: inactive; NRP1-CendR mod: inactive

Results for Cc1ccc(O)c(C(=O)c2cnc3c(c2)COc2ccccc2-3)c1 ?
Granule exo inh: inactive; Arr AP2 block: inactive; ATG4B inhibitor: inactive; Myeloid diff MLP: active; ABCB6 inh 2: inactive; NRP1-CendR mod: 26

How did CC(Cl)C(=O)c1c(N)n(C)c(=O)n(C)c1=O (stereo unspecified) do in these assays?
Granule exo inh: inactive; Arr AP2 block: inactive; ATG4B inhibitor: inactive; Myeloid diff MLP: inactive; ABCB6 inh 2: inactive; NRP1-CendR mod: 40

What do the screens show for `Cc1cc(C)c(C)c(S(=O)(=O)NCc2ccc(C(=O)NCC3CCCO3)cc2)c1C` (stereo unspecified)?
Granule exo inh: inactive; Arr AP2 block: inactive; ATG4B inhibitor: inactive; Myeloid diff MLP: inactive; ABCB6 inh 2: inactive; NRP1-CendR mod: inactive

What do the screens show for `CCCOC(=O)c1cc(-c2ccc(/C=C3/C(=O)N(C)C(=O)C(C#N)=C3C)o2)ccc1Cl`?
Granule exo inh: inactive; Arr AP2 block: inactive; ATG4B inhibitor: inactive; Myeloid diff MLP: inactive; ABCB6 inh 2: inactive; NRP1-CendR mod: inactive

Results for Cc1cccc(N2CCN(C(=O)c3ccc4c(c3)NC(=O)C(CSCc3cccc(F)c3)N4)CC2C)c1 (stereo unspecified) ?
Granule exo inh: inactive; Arr AP2 block: inactive; ATG4B inhibitor: inactive; Myeloid diff MLP: active; ABCB6 inh 2: inactive; NRP1-CendR mod: inactive

Results for O=C(CNC(=S)N(CCCN1CCOCC1)Cc1cccs1)NCc1ccccc1 ?
Granule exo inh: inactive; Arr AP2 block: inactive; ATG4B inhibitor: inactive; Myeloid diff MLP: inactive; ABCB6 inh 2: inactive; NRP1-CendR mod: 34

Results for COc1ccccc1CNC(=O)c1cccc(N(C)C)c1 ?
Granule exo inh: inactive; Arr AP2 block: inactive; ATG4B inhibitor: inactive; Myeloid diff MLP: inactive; ABCB6 inh 2: inactive; NRP1-CendR mod: inactive

Results for CC(=O)c1ccc(N2CCN(S(=O)(=O)c3cccc4nsnc34)CC2)cc1 ?
Granule exo inh: inactive; Arr AP2 block: inactive; ATG4B inhibitor: inactive; Myeloid diff MLP: inactive; ABCB6 inh 2: inactive; NRP1-CendR mod: inactive

Results for Cc1cc(C)c2c(CC(=O)NC3CCS(=O)(=O)C3)coc2c1 (stereo unspecified) ?
Granule exo inh: inactive; Arr AP2 block: inactive; ATG4B inhibitor: inactive; Myeloid diff MLP: inactive; ABCB6 inh 2: inactive; NRP1-CendR mod: inactive

What do the screens show for `Cc1sc2ncnc(NCC3COc4ccccc4O3)c2c1C` (stereo unspecified)?
Granule exo inh: inactive; Arr AP2 block: inactive; ATG4B inhibitor: inactive; Myeloid diff MLP: active; ABCB6 inh 2: inactive; NRP1-CendR mod: inactive

What do the screens show for `CN(NC(=O)CN1C(=O)c2ccccc2C1=O)C1=NS(=O)(=O)c2ccccc21`?
Granule exo inh: inactive; Arr AP2 block: inactive; ATG4B inhibitor: inactive; Myeloid diff MLP: inactive; ABCB6 inh 2: inactive; NRP1-CendR mod: inactive

How did NC(=O)c1cccc(Nc2nc(C(N)C3CCCCC3)cs2)n1 (stereo unspecified) do in these assays?
Granule exo inh: inactive; Myeloid diff MLP: inactive; ABCB6 inh 2: inactive; NRP1-CendR mod: inactive

How did COc1cc(C(=S)N2CCCC2)ccc1OCc1ccccc1 do in these assays?
Granule exo inh: inactive; Arr AP2 block: inactive; ATG4B inhibitor: inactive; Myeloid diff MLP: inactive; ABCB6 inh 2: inactive; NRP1-CendR mod: inactive

Bioassay records (PubChem BioAssay)
